Each block holds one molecule with its values, some of them ahead of it.
Legend:
[1] = tested on: CT26; test: Growth inhibition of mouse CT26 cells after 72 hrs by MTT assay; assay type: functional, cell-based; details: CT26, 72 h
Procedure, shortened: (§1)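 Cells seeded at 10 000 to 40 000 cells/mL (cell-type dependent) and allowed 24 h to plate, then grown 72 h with or without compound. Culture in RPMI with 10% heat-inactivated FCS, 4 mM glutamine, gentamicin and penicillin-streptomycin. Living cells reduce MTT to formazan, read at 570 nm against a 630 nm reference. IC50 reported as mean ± SD.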

[2] = tested on: MCF7; test: Growth inhibition of human MCF7 cells after 72 hrs by MTT assay; assay type: functional, cell-based; details: MCF7, 72 h; procedure, shortened: as §1
[3] = tested on: B16-F10; test: Growth inhibition of mouse B16F10 cells after 72 hrs by MTT assay; assay type: functional, cell-based; details: B16-F10, 72 h; procedure, shortened: as §1
[4] = Growth inhibition of human U373 cells after 72 hrs by MTT assay; assay type: functional, cell-based, U-373MG ATCC; details: U373 MG; procedure, shortened: as §1
[5] = tested on: A549; test: Growth inhibition of human A549 cells after 72 hrs by MTT assay; assay type: functional, cell-based; details: A549, 72 h; procedure, shortened: as §1
[6] = Growth inhibition of human Hs683 cells after 72 hrs by MTT assay; assay type: functional, cell-based; details: Hs 683, 72 h; procedure, shortened: as §1

Compound: C[C@]12CC[C@H](OS(=O)(=O)O)C[C@@]1(O)CC[C@@H]1[C@@H]2CC[C@]2(C)[C@@H](c3ccc(=O)oc3)CC[C@]12O
IC50 [1]: > 10000 nM
IC50 [2]: 1580 nM
IC50 [3]: > 10000 nM
IC50 [4]: 51 nM
IC50 [5]: 36 nM
IC50 [6]: 7 nM

Compound: C[C@]12CC[C@H]3[C@@H](CC[C@@H]4C[C@@H](OS(=O)(=O)O)CC[C@@]43CO)[C@@]1(O)CC[C@@H]2c1ccc(=O)oc1
IC50 [1]: > 10000 nM
IC50 [2]: 150 nM
IC50 [3]: > 10000 nM
IC50 [4]: 12 nM
IC50 [5]: 5 nM
IC50 [6]: 82 nM

Compound: C[C@@H]1O[C@@H](O[C@H]2CC[C@]3(C=O)[C@H]4CC[C@]5(C)[C@@H](c6ccc(=O)oc6)CC[C@]5(O)[C@@H]4CC[C@]3(O)C2)[C@H](O)[C@H](O)[C@H]1O[C@@H]1O[C@H](CO)[C@@H](O)[C@H](O)[C@H]1O [HELLEBRIN]
IC50 [1]: > 10000 nM
IC50 [2]: 82 nM
IC50 [3]: > 10000 nM
IC50 [4]: 49 nM
IC50 [5]: 16 nM
IC50 [6]: 7 nM

Compound: C[C@]12CC[C@H]3[C@@H](CC[C@]4(O)C[C@@H](OS(=O)(=O)O)CC[C@]34CO)[C@@]1(O)CC[C@@H]2c1ccc(=O)oc1
IC50 [1]: > 10000 nM
IC50 [2]: 120 nM
IC50 [3]: > 10000 nM
IC50 [4]: 323 nM
IC50 [5]: 80 nM
IC50 [6]: 50 nM

Compound: C[C@]12CC[C@H]3[C@@H](CC[C@]4(O)C[C@@H](OS(=O)(=O)O)CC[C@]34C=O)[C@@]1(O)CC[C@@H]2c1ccc(=O)oc1
IC50 [1]: > 10000 nM
IC50 [2]: 507 nM
IC50 [3]: > 10000 nM
IC50 [4]: 396 nM
IC50 [5]: 45 nM
IC50 [6]: 98 nM

Compound: C[C@]12CC[C@H](OS(=O)(=O)O)C[C@H]1CC[C@@H]1[C@@H]2CC[C@]2(C)[C@@H](c3ccc(=O)oc3)[C@@H](O)C[C@]12O
IC50 [1]: > 10000 nM
IC50 [2]: 3290 nM
IC50 [3]: > 10000 nM
IC50 [4]: 525 nM
IC50 [5]: 464 nM
IC50 [6]: 177 nM

IC50 [1]: > 10000 nM
IC50 [2]: 2250 nM
IC50 [3]: > 10000 nM
IC50 [5]: 1360 nM
Compound: CC(=O)O[C@H]1C[C@]2(O)[C@@H]3CC[C@@H]4C[C@@H](O)CC[C@]4(C)[C@H]3[C@H](O)C(=O)[C@]2(C)[C@H]1c1ccc(=O)oc1
IC50 [4]: 878 nM
IC50 [6]: 455 nM

Reference: ChEMBL document CHEMBL1157108, “Rapid structural identification of cytotoxic bufadienolide sulfates in toad venom from Bufo melanosticus by LC-DAD-MS(n) and LC-SPE-NMR” (J Nat Prod, 2010)
